Our source for the IC50 values is ChEMBL document CHEMBL6121022, “Cytotoxic and Noncytotoxic Steroidal Constituents of Cryptolepis dubia” (J Nat Prod, 2025).

Molecules are shown by their SMILES.

The subject of test [1] is HT-29. The experiment in a line: Cytotoxicity against human HT-29 cells assessed as inhibition of cell viability incubated for 72 hrs by celltiter-blue cell viability assay. The format is functional, cell-based. Particulars: HT-29, 72 h. In a few lines:
(§1)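 Cells grown in RPMI 1640 or DMEM with 10% FBS, penicillin 100 units/mL and streptomycin 100 μg/mL. Treated with compounds for 72 h; vehicle negative control, paclitaxel positive control. Viability read by CellTiter-Blue absorbance. IC50 relative to vehicle control by nonlinear regression; triplicate measurements, representative of three independent experiments.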
(The colour change of resazurin is a common sign of viable cells or microbes.)

Test [2] relates to MDA-MB-231. Briefly: Cytotoxicity against human MDA-MB-231 cells assessed as inhibition of cell viability incubated for 72 hrs by celltiter-blue cell viability assay. The format is functional, cell-based. Conditions: MDA-MB-231, 72 h. Put shortly: as §1
The subject of test [3] is OVCAR-3. The experiment in a line: Cytotoxicity against human OVCAR-3 cells assessed as inhibition of cell viability incubated for 72 hrs by celltiter-blue cell viability assay. The class given is functional, cell-based. Particulars: OVCAR-3, 72 h. Put shortly: as §1
For test [4], the system named is OVCAR-5. The experiment in a line: Cytotoxicity against human OVCAR-5 cells assessed as inhibition of cell viability incubated for 72 hrs by celltiter-blue cell viability assay. Conditions: OVCAR-5, 72 h. The format is functional, cell-based. Put shortly: as §1
Test [5] has as its system MDA-MB-435. The experiment in a line: Cytotoxicity against human MDA-MB-435 cells assessed as inhibition of cell viability incubated for 72 hrs by celltiter-blue cell viability assay. The class given is functional, cell-based. Particulars: MDA-MB-435, 72 h. In a few lines: as §1
The nature of test [6]: Inhibition of Na+/K+-ATPase (unknown origin) by luminescent ADP detection assay. Further details: species or system Homo sapiens. Put shortly:
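NKA activity read as ADP formed, by luminescent ADP detection (ADP-Glo Max). IC50 is the concentration giving 50% inhibition of NKA activity. In vitro measurements were run in triplicate and are representative of three independent experiments.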

In general, IC50 refers to the concentration that gives 50% inhibition.

For `C[C@]12CC[C@H]3[C@@H](C=CC4=CC(=O)[C@H](O)C[C@@]43C)[C@@H]1CC[C@@H]2C(=O)CO`, the IC50 in test [1], in test [2], in test [3], in test [4] and in test [5] was above 10 µM in each case.

With `C[C@]12CC[C@H]3[C@@H](C=CC4=CC(=O)[C@H](O)C[C@@]43C)[C@@H]1CC[C@@H]2C(=O)O`, the IC50 is above 10 µM in test [1]; above 10 µM in test [2]; above 10 µM in test [3]; above 10 µM in test [4]; above 10 µM in test [5]; above 100 µM in test [6].

With `CO[C@H]1C[C@H](O[C@H]2CC[C@@]3(C)[C@@H](C2)C[C@@H]2O[C@]24[C@@H]3[C@H](OC(C)=O)C(=O)[C@]2(C)[C@@H](C3=CC(=O)OC3)CC[C@]42O)O[C@@H](C)[C@@H]1OC(C)=O`, the IC50 in test [1] was above 10 µM; in test [2], above 10 µM; in test [3], above 10 µM; in test [4], above 10 µM; in test [5], above 10 µM; in test [6] it was above 100 µM.

With `CO[C@H]1C[C@H](O[C@H]2CC[C@@]3(C)[C@@H](C2)C[C@@H]2O[C@]24[C@@H]3[C@H](O)C(=O)[C@]2(C)[C@H](C3=CC(=O)OC3)CC[C@]42O)O[C@@H](C)[C@@H]1O`, the IC50 in test [1] was above 10 µM; in test [2], above 10 µM; in test [3] it was 7 µM; in test [4] it was above 10 µM; in test [5] it was above 10 µM; in test [6] it was 40 µM.

In test [6], `C[C@H]1O[C@@H](O[C@H]2[C@@H](O)C[C@H](O[C@H]3[C@@H](O)C[C@H](O[C@H]4CC[C@@]5(C)[C@H](CC[C@@H]6[C@@H]5CC[C@]5(C)[C@@H](C7=CC(=O)OC7)CC[C@]65O)C4)O[C@@H]3C)O[C@@H]2C)C[C@H](O)[C@@H]1O` [DIGITOXIN] came in with an IC50 of 0.46 µM.

Consider `CC(=O)O[C@H]1C(=O)[C@@]2(C)[C@H]([C@H](OC(=O)c3ccccc3)[C@]3(O)C[C@H](OC(=O)[C@H](O)[C@@H](NC(=O)c4ccccc4)c4ccccc4)C(C)=C1C3(C)C)[C@]1(OC(C)=O)CO[C@@H]1C[C@@H]2O` [PACLITAXEL], for which the IC50 in test [1] was found to be 0.0034 µM.
